System: U2OS
Test: Multiplex assay against U2OS
Type: toxicity, cell-based
Details: human
Summary of the method: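 Cells stained live at seeding with Hoechst33342, BioTracker Green Microtubule Cytoskeleton Dye, MitoTracker Red and Annexin V Alexa Fluor 680 were imaged on a CQ1 microscope at 37°C and 5% CO2 after compound addition. Their classification by CellPathfinder machine-learning gating ran from Hoechst high-intensity objects versus normal cells, to healthy, pyknosed or fragmented nuclei among normal cells, to mitotic or apoptotic among pyknosed cells. Tubulin, mitochondrial-mass and membrane-permeability phenotypes are per cents of healthy-nucleus cells.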

[1] = 12 h, 1 µM, compound concentration 1 uM, replicate 1
[2] = 12 h, 1 µM, compound concentration 1 uM, replicate 2
[3] = 12 h, 10 µM, compound concentration 10 uM, replicate 1
[4] = 12 h, 10 µM, compound concentration 10 uM, replicate 2
[5] = 24 h, 1 µM, compound concentration 1 uM, replicate 1
[6] = 24 h, 1 µM, compound concentration 1 uM, replicate 2
[7] = 24 h, 10 µM, compound concentration 10 uM, replicate 1
[8] = 24 h, 10 µM, compound concentration 10 uM, replicate 2
[9] = 48 h, 1 µM, compound concentration 1 uM, replicate 1
[10] = 48 h, 1 µM, compound concentration 1 uM, replicate 2
[11] = 48 h, 10 µM, compound concentration 10 uM, replicate 1
[12] = 48 h, 10 µM, compound concentration 10 uM, replicate 2

CC(C)c1noc(N2CCC(COc3ccc(-c4ccc(S(C)(=O)=O)cc4)nc3)CC2)n1 [GSK-1292263]
Population Apoptotic (%) [1]: 58%
Population Fragmented Nuclei (%) [1]: 25%
Population Healthy Nuclei (%) [1]: 64%
Population Hoechst High Intensity Objects (%) [1]: 17%
Population Membrane Permeable-Phenotype (%) [1]: 5%
Population Mitochondria Different-Phenotype (%) [1]: 10%
Population Mitotic Cells (%) [1]: 41%
Population Normal (%) [1]: 82%
Population Pyknosed Nuclei (%) [1]: 10%
Population Tubulin-Different-Phenotype (%) [1]: 10%
Total Cell Count [1]: 304
Population Apoptotic (%) [2]: 50%
Population Fragmented Nuclei (%) [2]: 12%
Population Healthy Nuclei (%) [2]: 85%
Population Hoechst High Intensity Objects (%) [2]: 2%
Population Membrane Permeable-Phenotype (%) [2]: 3%
Population Mitochondria Different-Phenotype (%) [2]: 4%
Population Mitotic Cells (%) [2]: 50%
Population Normal (%) [2]: 97%
Population Pyknosed Nuclei (%) [2]: 2%
Population Tubulin-Different-Phenotype (%) [2]: 9%
Total Cell Count [2]: 89
Population Apoptotic (%) [3]: 54%
Population Fragmented Nuclei (%) [3]: 16%
Population Healthy Nuclei (%) [3]: 67%
Population Hoechst High Intensity Objects (%) [3]: 7%
Population Membrane Permeable-Phenotype (%) [3]: 12%
Population Mitochondria Different-Phenotype (%) [3]: 18%
Population Mitotic Cells (%) [3]: 45%
Population Normal (%) [3]: 92%
Population Pyknosed Nuclei (%) [3]: 15%
Population Tubulin-Different-Phenotype (%) [3]: 33%
Total Cell Count [3]: 141
Population Apoptotic (%) [4]: 42%
Population Fragmented Nuclei (%) [4]: 5%
Population Healthy Nuclei (%) [4]: 83%
Population Hoechst High Intensity Objects (%) [4]: 5%
Population Membrane Permeable-Phenotype (%) [4]: 3%
Population Mitochondria Different-Phenotype (%) [4]: 10%
Population Mitotic Cells (%) [4]: 57%
Population Normal (%) [4]: 94%
Population Pyknosed Nuclei (%) [4]: 10%
Population Tubulin-Different-Phenotype (%) [4]: 15%
Total Cell Count [4]: 76
Population Apoptotic (%) [5]: 50%
Population Fragmented Nuclei (%) [5]: 17%
Population Healthy Nuclei (%) [5]: 73%
Population Hoechst High Intensity Objects (%) [5]: 15%
Population Membrane Permeable-Phenotype (%) [5]: 5%
Population Mitochondria Different-Phenotype (%) [5]: 11%
Population Mitotic Cells (%) [5]: 50%
Population Normal (%) [5]: 84%
Population Pyknosed Nuclei (%) [5]: 8%
Population Tubulin-Different-Phenotype (%) [5]: 5%
Total Cell Count [5]: 334
Population Apoptotic (%) [6]: 0%
Population Fragmented Nuclei (%) [6]: 14%
Population Healthy Nuclei (%) [6]: 83%
Population Hoechst High Intensity Objects (%) [6]: 2%
Population Membrane Permeable-Phenotype (%) [6]: 2%
Population Mitochondria Different-Phenotype (%) [6]: 10%
Population Mitotic Cells (%) [6]: 100%
Population Normal (%) [6]: 97%
Population Pyknosed Nuclei (%) [6]: 2%
Population Tubulin-Different-Phenotype (%) [6]: 13%
Total Cell Count [6]: 103
Population Apoptotic (%) [7]: 40%
Population Fragmented Nuclei (%) [7]: 20%
Population Healthy Nuclei (%) [7]: 67%
Population Hoechst High Intensity Objects (%) [7]: 7%
Population Membrane Permeable-Phenotype (%) [7]: 9%
Population Mitochondria Different-Phenotype (%) [7]: 14%
Population Mitotic Cells (%) [7]: 60%
Population Normal (%) [7]: 92%
Population Pyknosed Nuclei (%) [7]: 12%
Population Tubulin-Different-Phenotype (%) [7]: 14%
Total Cell Count [7]: 168
Population Apoptotic (%) [8]: 36%
Population Fragmented Nuclei (%) [8]: 7%
Population Healthy Nuclei (%) [8]: 79%
Population Hoechst High Intensity Objects (%) [8]: 4%
Population Membrane Permeable-Phenotype (%) [8]: 7%
Population Mitochondria Different-Phenotype (%) [8]: 12%
Population Mitotic Cells (%) [8]: 63%
Population Normal (%) [8]: 95%
Population Pyknosed Nuclei (%) [8]: 13%
Population Tubulin-Different-Phenotype (%) [8]: 7%
Total Cell Count [8]: 91
Population Apoptotic (%) [9]: 42%
Population Healthy Nuclei (%) [9]: 79%
Population Hoechst High Intensity Objects (%) [9]: 9%
Population Membrane Permeable-Phenotype (%) [9]: 2%
Population Mitochondria Different-Phenotype (%) [9]: 12%
Population Mitotic Cells (%) [9]: 57%
Population Normal (%) [9]: 90%
Population Pyknosed Nuclei (%) [9]: 9%
Population Tubulin-Different-Phenotype (%) [9]: 8%
Total Cell Count [9]: 406
Population Apoptotic (%) [10]: 25%
Population Fragmented Nuclei (%) [10]: 11%
Population Healthy Nuclei (%) [10]: 85%
Population Hoechst High Intensity Objects (%) [10]: 0%
Population Membrane Permeable-Phenotype (%) [10]: 4%
Population Mitochondria Different-Phenotype (%) [10]: 13%
Population Mitotic Cells (%) [10]: 75%
Population Normal (%) [10]: 100%
Population Pyknosed Nuclei (%) [10]: 3%
Population Tubulin-Different-Phenotype (%) [10]: 12%
Total Cell Count [10]: 136
Population Apoptotic (%) [11]: 60%
Population Fragmented Nuclei (%) [11]: 14%
Population Healthy Nuclei (%) [11]: 76%
Population Hoechst High Intensity Objects (%) [11]: 8%
Population Mitotic Cells (%) [11]: 40%
Population Normal (%) [11]: 91%
Population Pyknosed Nuclei (%) [11]: 9%
Population Tubulin-Different-Phenotype (%) [11]: 9%
Total Cell Count [11]: 231
Population Apoptotic (%) [12]: 23%
Population Fragmented Nuclei (%) [12]: 5%
Population Healthy Nuclei (%) [12]: 80%
Population Hoechst High Intensity Objects (%) [12]: 2%
Population Membrane Permeable-Phenotype (%) [12]: 6%
Population Mitochondria Different-Phenotype (%) [12]: 13%
Population Mitotic Cells (%) [12]: 76%
Population Normal (%) [12]: 97%
Population Pyknosed Nuclei (%) [12]: 14%
Population Tubulin-Different-Phenotype (%) [12]: 7%
Total Cell Count [12]: 130

CCCSc1nc(N[C@@H]2C[C@H]2c2ccc(F)c(F)c2)c2nnn([C@@H]3C[C@H](OCCO)[C@@H](O)[C@H]3O)c2n1 [TICAGRELOR]
Population Apoptotic (%) [1]: 23%
Population Fragmented Nuclei (%) [1]: 11%
Population Healthy Nuclei (%) [1]: 74%
Population Hoechst High Intensity Objects (%) [1]: 6%
Population Membrane Permeable-Phenotype (%) [1]: 4%
Population Mitochondria Different-Phenotype (%) [1]: 21%
Population Mitotic Cells (%) [1]: 76%
Population Normal (%) [1]: 93%
Population Pyknosed Nuclei (%) [1]: 14%
Population Tubulin-Different-Phenotype (%) [1]: 10%
Total Cell Count [1]: 116
Population Apoptotic (%) [2]: 66%
Population Fragmented Nuclei (%) [2]: 1%
Population Healthy Nuclei (%) [2]: 93%
Population Hoechst High Intensity Objects (%) [2]: 5%
Population Membrane Permeable-Phenotype (%) [2]: 5%
Population Mitochondria Different-Phenotype (%) [2]: 18%
Population Mitotic Cells (%) [2]: 33%
Population Normal (%) [2]: 94%
Population Pyknosed Nuclei (%) [2]: 4%
Population Tubulin-Different-Phenotype (%) [2]: 13%
Total Cell Count [2]: 82
Population Apoptotic (%) [3]: 87%
Population Fragmented Nuclei (%) [3]: 16%
Population Healthy Nuclei (%) [3]: 64%
Population Hoechst High Intensity Objects (%) [3]: 7%
Population Membrane Permeable-Phenotype (%) [3]: 37%
Population Mitochondria Different-Phenotype (%) [3]: 99%
Population Mitotic Cells (%) [3]: 12%
Population Normal (%) [3]: 92%
Population Pyknosed Nuclei (%) [3]: 19%
Population Tubulin-Different-Phenotype (%) [3]: 100%
Total Cell Count [3]: 125
Population Apoptotic (%) [4]: 75%
Population Fragmented Nuclei (%) [4]: 7%
Population Healthy Nuclei (%) [4]: 79%
Population Hoechst High Intensity Objects (%) [4]: 11%
Population Membrane Permeable-Phenotype (%) [4]: 43%
Population Mitochondria Different-Phenotype (%) [4]: 98%
Population Mitotic Cells (%) [4]: 25%
Population Normal (%) [4]: 88%
Population Pyknosed Nuclei (%) [4]: 12%
Population Tubulin-Different-Phenotype (%) [4]: 96%
Total Cell Count [4]: 67
Population Apoptotic (%) [5]: 9%
Population Fragmented Nuclei (%) [5]: 7%
Population Healthy Nuclei (%) [5]: 84%
Population Hoechst High Intensity Objects (%) [5]: 7%
Population Membrane Permeable-Phenotype (%) [5]: 3%
Population Mitochondria Different-Phenotype (%) [5]: 10%
Population Mitotic Cells (%) [5]: 90%
Population Normal (%) [5]: 92%
Population Pyknosed Nuclei (%) [5]: 7%
Population Tubulin-Different-Phenotype (%) [5]: 6%
Total Cell Count [5]: 116
Population Apoptotic (%) [6]: 57%
Population Fragmented Nuclei (%) [6]: 3%
Population Healthy Nuclei (%) [6]: 87%
Population Hoechst High Intensity Objects (%) [6]: 2%
Population Membrane Permeable-Phenotype (%) [6]: 4%
Population Mitochondria Different-Phenotype (%) [6]: 20%
Population Mitotic Cells (%) [6]: 42%
Population Normal (%) [6]: 97%
Population Pyknosed Nuclei (%) [6]: 8%
Population Tubulin-Different-Phenotype (%) [6]: 11%
Total Cell Count [6]: 81
Population Apoptotic (%) [7]: 94%
Population Fragmented Nuclei (%) [7]: 18%
Population Healthy Nuclei (%) [7]: 58%
Population Hoechst High Intensity Objects (%) [7]: 6%
Population Membrane Permeable-Phenotype (%) [7]: 55%
Population Mitochondria Different-Phenotype (%) [7]: 100%
Population Mitotic Cells (%) [7]: 5%
Population Normal (%) [7]: 93%
Population Pyknosed Nuclei (%) [7]: 22%
Total Cell Count [7]: 155
Population Apoptotic (%) [8]: 83%
Population Fragmented Nuclei (%) [8]: 7%
Population Healthy Nuclei (%) [8]: 73%
Population Hoechst High Intensity Objects (%) [8]: 8%
Population Membrane Permeable-Phenotype (%) [8]: 65%
Population Mitochondria Different-Phenotype (%) [8]: 97%
Population Mitotic Cells (%) [8]: 16%
Population Normal (%) [8]: 91%
Population Pyknosed Nuclei (%) [8]: 19%
Population Tubulin-Different-Phenotype (%) [8]: 97%
Total Cell Count [8]: 80
Population Apoptotic (%) [9]: 69%
Population Fragmented Nuclei (%) [9]: 6%
Population Healthy Nuclei (%) [9]: 87%
Population Hoechst High Intensity Objects (%) [9]: 4%
Population Mitochondria Different-Phenotype (%) [9]: 7%
Population Mitotic Cells (%) [9]: 30%
Population Normal (%) [9]: 95%
Population Pyknosed Nuclei (%) [9]: 5%
Population Tubulin-Different-Phenotype (%) [9]: 3%
Total Cell Count [9]: 107
Population Apoptotic (%) [10]: 25%
Population Fragmented Nuclei (%) [10]: 4%
Population Healthy Nuclei (%) [10]: 88%
Population Hoechst High Intensity Objects (%) [10]: 3%
Population Membrane Permeable-Phenotype (%) [10]: 2%
Population Mitochondria Different-Phenotype (%) [10]: 12%
Population Mitotic Cells (%) [10]: 75%
Population Normal (%) [10]: 96%
Population Pyknosed Nuclei (%) [10]: 6%
Population Tubulin-Different-Phenotype (%) [10]: 9%
Total Cell Count [10]: 74
Population Apoptotic (%) [11]: 89%
Population Fragmented Nuclei (%) [11]: 25%
Population Healthy Nuclei (%) [11]: 38%
Population Hoechst High Intensity Objects (%) [11]: 8%
Population Membrane Permeable-Phenotype (%) [11]: 60%
Population Mitochondria Different-Phenotype (%) [11]: 94%
Population Mitotic Cells (%) [11]: 10%
Population Normal (%) [11]: 91%
Population Pyknosed Nuclei (%) [11]: 36%
Population Tubulin-Different-Phenotype (%) [11]: 98%
Total Cell Count [11]: 230
Population Apoptotic (%) [12]: 71%
Population Fragmented Nuclei (%) [12]: 17%
Population Healthy Nuclei (%) [12]: 60%
Population Hoechst High Intensity Objects (%) [12]: 11%
Population Membrane Permeable-Phenotype (%) [12]: 74%
Population Mitochondria Different-Phenotype (%) [12]: 97%
Population Mitotic Cells (%) [12]: 28%
Population Normal (%) [12]: 88%
Population Pyknosed Nuclei (%) [12]: 21%
Population Tubulin-Different-Phenotype (%) [12]: 97%
Total Cell Count [12]: 130
